# Source: ChEMBL document CHEMBL1255444, “In vitro antibacterial activities of JNJ-Q2, a new broad-spectrum fluoroquinolone” (Antimicrob Agents Chemother, 2010)
# Calls of active or inactive are those of the source. No cut-off for these calls is given here.
# Columns and labels:
# Streptococcus pneumoniae [1] = test: Antibacterial activity against Streptococcus pneumoniae isolate OC7348 assessed as log reduction in bacterial growth at 4 times MIC measured at 6 hrs by time-kill assay; assay type: functional
# Procedure, shortened: (§1)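 Drug was diluted from 50× stocks made in water or acidified water. Samples were taken at 6 and 24 h and serially diluted onto TSA-5% sheep blood plates. Plates were incubated 20–24 h at 37°C in 5% CO2 before counting CFU. Log10 titer change is given relative to the starting inoculum.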
# [2] = Aqueous solubility of the compound; assay type: physicochemical
# Streptococcus pneumoniae [3] = test: Antibacterial activity against Streptococcus pneumoniae isolate OC7368 assessed as log reduction in bacterial growth at 2 times MIC measured at 24 hrs by time-kill assay; assay type: functional; procedure, shortened: as §1
# [4] = tested on: Staphylococcus epidermidis; test: Antibacterial activity against methicillin-resistant Staphylococcus epidermidis by broth microdilution method; assay type: functional
# Staphylococcus aureus [5] = test: Antibacterial activity against methicillin-resistant Staphylococcus aureus isolate OC4222 harboring gyrA S84L and parC S80F mutant gene assessed as log reduction in bacterial growth at 2 times MIC measured at 24 hrs by time-kill assay; assay type: functional
# Procedure, shortened: (§2)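 Overnight MRSA cultures were diluted into fresh cation-adjusted Mueller-Hinton broth to about 5 × 10^6 CFU/ml. […] Samples were plated serially diluted on trypticase soy agar, and CFU were counted after 20-24 h at 37°C. Value is the log10 decrease at 24 h from the starting inoculum; detection limit 100 CFU.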
# Staphylococcus aureus [6] = test: Antibacterial activity against methicillin-resistant Staphylococcus aureus isolate OC11223 assessed as log reduction in bacterial growth at 2 times MIC measured at 24 hrs by time-kill assay; assay type: functional; procedure, shortened: as §2
# Streptococcus pneumoniae [7] = test: Antibacterial activity against Streptococcus pneumoniae isolate OC5462 assessed as log reduction in bacterial growth at 2 times MIC measured at 24 hrs by time-kill assay; assay type: functional; procedure, shortened: as §1
# Staphylococcus aureus [8] = test: Antibacterial activity against methicillin-resistant Staphylococcus aureus isolate OC11150 harboring gyrA S84L and parC S80Y mutant gene by agar dilution method; assay type: functional
# Procedure, shortened: (§3)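 MICs for the resistance-selection studies were determined by CLSI agar dilution on Mueller-Hinton medium. For S. pneumoniae the medium was supplemented with 5% lysed horse blood. For MRSA fluctuation-assay strains an arithmetic agar dilution scheme was used for a more precise MIC.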
# Streptococcus pneumoniae [9] = test: Antibacterial activity against Streptococcus pneumoniae isolate OC6585 assessed as log reduction in bacterial growth at 4 times MIC measured at 6 hrs by time-kill assay; assay type: functional; procedure, shortened: as §1
# [10] = tested on: Staphylococcus epidermidis; test: Antibacterial activity against methicillin-, ciprofloxacin-resistant Staphylococcus epidermidis by broth microdilution method; assay type: functional
# Streptococcus pneumoniae [11] = test: Antibacterial activity against Streptococcus pneumoniae isolate OC5462 by broth microdilution method; assay type: functional
# Procedure, shortened: (§4)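 CLSI M07-A7 broth microdilution MIC. Medium was cation-adjusted Mueller-Hinton broth. For S. pneumoniae it was Mueller-Hinton supplemented with 5% lysed horse blood. CLSI quality-control strains were included as appropriate.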
# Streptococcus pneumoniae [12] = test: Antibacterial activity against Streptococcus pneumoniae isolate OC5462 assessed as log reduction in bacterial growth at 4 times MIC measured at 6 hrs by time-kill assay; assay type: functional; procedure, shortened: as §1
# Streptococcus pneumoniae [13] = test: Antibacterial activity against Streptococcus pneumoniae isolate OC7368 by broth microdilution method; assay type: functional; procedure, shortened: as §4
# Streptococcus pneumoniae [14] = test: Antibacterial activity against Streptococcus pneumoniae isolate OC7189 assessed as log reduction in bacterial growth at 2 times MIC measured at 24 hrs by time-kill assay; assay type: functional; procedure, shortened: as §1
# Streptococcus pyogenes = test: Antibacterial activity against Streptococcus pyogenes by broth microdilution method; assay type: functional
# Procedure, shortened: (§5)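 MICs by CLSI M07-A7 broth microdilution in cation-adjusted Mueller-Hinton medium. For S. pneumoniae the medium was supplemented with 5% lysed horse blood. CLSI quality control strains were run alongside as appropriate.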
# Streptococcus pneumoniae [15] = test: Antibacterial activity against Streptococcus pneumoniae isolate OC5462 assessed as log reduction in bacterial growth at 4 times MIC measured at 24 hrs by time-kill assay; assay type: functional; procedure, shortened: as §1
# Staphylococcus aureus [16] = test: Antibacterial activity against methicillin-resistant Staphylococcus aureus isolate OC17042 harboring gyrA S84L/G106D, parC S80F and parE D732N mutant gene by broth microdilution method; assay type: functional; procedure, shortened: as §4
# Providencia stuartii [17] = test: Ratio of Moxifloxacin MIC90 to compound MIC90 for Providencia stuartii; assay type: functional
# Streptococcus pneumoniae [18] = test: Antibacterial activity against Streptococcus pneumoniae isolate OC5462 assessed as log reduction in bacterial growth at 2 times MIC measured at 6 hrs by time-kill assay; assay type: functional; procedure, shortened: as §1
# [19] = Distribution coefficient, log D of the compound; assay type: physicochemical; settings: octanol/water
# Streptococcus pneumoniae [20] = test: Antibacterial activity against multidrug resistant Streptococcus pneumoniae by broth microdilution method; assay type: functional, organism-based
# Procedure, shortened: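 CLSI M07-A7 broth microdilution MIC in cation-adjusted Mueller-Hinton medium. For S. pneumoniae the medium was supplemented with 5% lysed horse blood. CLSI quality-control strains were included as appropriate.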
# Providencia stuartii [21] = test: Ratio of Ciprofloxacin MIC90 to compound MIC90 for Providencia stuartii; assay type: functional
# Staphylococcus aureus [22] = test: Antibacterial activity against methicillin-resistant Staphylococcus aureus isolate OC8525 harboring wild type quinolone resistance-determining region by agar dilution method; assay type: functional
# Procedure, shortened: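 CLSI agar dilution MIC on cation-adjusted Mueller-Hinton medium. These were the MIC values used for the resistance studies, and CLSI quality-control strains were included as appropriate.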
# Staphylococcus aureus [23] = test: Antibacterial activity against methicillin-, ciprofloxacin-resistant Staphylococcus aureus by broth microdilution method; assay type: functional; procedure, shortened: as §4
# Streptococcus pneumoniae [24] = test: Ratio of Levofloxacin MIC90 to compound MIC90 for ciprofloxacin-resistant Streptococcus pneumoniae; assay type: functional
# Streptococcus pneumoniae [25] = test: Antibacterial activity against Streptococcus pneumoniae isolate OC6608 assessed as log reduction in bacterial growth at 2 times MIC measured at 24 hrs by time-kill assay; assay type: functional; procedure, shortened: as §1
# Staphylococcus aureus [26] = test: Antibacterial activity against methicillin-resistant Staphylococcus aureus isolate OC12501 assessed as log reduction in bacterial growth at 2 times MIC measured at 24 hrs by time-kill assay; assay type: functional; procedure, shortened: as §2
# Streptococcus pneumoniae [27] = test: Antibacterial activity against Streptococcus pneumoniae isolate OC7376 assessed as log reduction in bacterial growth at 4 times MIC measured at 24 hrs by time-kill assay; assay type: functional; procedure, shortened: as §1
# Staphylococcus aureus [28] = test: Antibacterial activity against methicillin-resistant Staphylococcus aureus isolate OC4222 harboring gyrA S84L and parC S80F mutant gene assessed as log reduction in bacterial growth at 4 times MIC measured at 24 hrs by time-kill assay; assay type: functional; procedure, shortened: as §2
# Streptococcus pneumoniae [29] = test: Antibacterial activity against Streptococcus pneumoniae isolate OC7348 by broth microdilution method; assay type: functional; procedure, shortened: as §4
# Providencia stuartii [30] = test: Antibacterial activity against Providencia stuartii by broth microdilution method; assay type: functional; procedure, shortened: as §5
# Streptococcus pneumoniae [31] = test: Antibacterial activity against Streptococcus pneumoniae isolate OC7376 assessed as log reduction in bacterial growth at 2 times MIC measured at 6 hrs by time-kill assay; assay type: functional; procedure, shortened: as §1
# Streptococcus pneumoniae [32] = test: Antibacterial activity against Streptococcus pneumoniae isolate OC7189 by broth microdilution method; assay type: functional; procedure, shortened: as §4
# Streptococcus pneumoniae [33] = test: Antibacterial activity against Streptococcus pneumoniae OC6755 harboring gyrA S81F and parC S79Y mutant gene by agar dilution method; assay type: functional; procedure, shortened: as §3
# Streptococcus pneumoniae [34] = test: Antibacterial activity against Streptococcus pneumoniae isolate OC6585 assessed as log reduction in bacterial growth at 2 times MIC measured at 6 hrs by time-kill assay; assay type: functional; procedure, shortened: as §1
# Enterococcus faecium = test: Antibacterial activity against Enterococcus faecium by broth microdilution method; assay type: functional; procedure, shortened: as §5
compound,measurement,setting,value
COc1c(N2CCC/C(=C(\F)CN)C2)c(F)cc2c(=O)c(C(=O)O)cn(C3CC3)c12 [ACORAFLOXACIN],deltalog10CFU/ml,Streptococcus pneumoniae [1],3.6
same,solubility,[2],4520 µg/mL
same,deltalog10CFU/ml,Streptococcus pneumoniae [3],7.2
same,MIC50,[4],0.12 µg/mL
same,MIC90,[4],0.25 µg/mL
same,deltalog10CFU/ml,Staphylococcus aureus [5],5.9
same,deltalog10CFU/ml,Staphylococcus aureus [6],2.5
same,deltalog10CFU/ml,Streptococcus pneumoniae [7],3.3
same,MIC,Staphylococcus aureus [8],0.12 µg/mL
same,deltalog10CFU/ml,Streptococcus pneumoniae [9],4.3
same,MIC50,[10],0.12 µg/mL
same,MIC90,[10],0.25 µg/mL
same,MIC,Streptococcus pneumoniae [11],0.06 µg/mL
same,deltalog10CFU/ml,Streptococcus pneumoniae [12],3.4
same,MIC,Streptococcus pneumoniae [13],0.12 µg/mL
same,deltalog10CFU/ml,Streptococcus pneumoniae [14],7.5
same,MIC,Streptococcus pyogenes,0.008 µg/mL
same,MIC50,Streptococcus pyogenes,0.008 µg/mL
same,MIC90,Streptococcus pyogenes,0.015 µg/mL
same,deltalog10CFU/ml,Streptococcus pneumoniae [15],6.8
same,MIC,Staphylococcus aureus [16],0.5 µg/mL
same,Ratio,Providencia stuartii [17],16
same,deltalog10CFU/ml,Streptococcus pneumoniae [18],3.2
same,logD,[19],0.37
same,Activity,Streptococcus pneumoniae [20],Active
same,Ratio,Providencia stuartii [21],16
same,MIC,Staphylococcus aureus [22],0.012 µg/mL
same,MIC50,Staphylococcus aureus [23],0.25 µg/mL
same,MIC90,Staphylococcus aureus [23],0.25 µg/mL
same,Ratio,Streptococcus pneumoniae [24],9
same,deltalog10CFU/ml,Streptococcus pneumoniae [25],5.8
same,deltalog10CFU/ml,Staphylococcus aureus [26],6.2
same,deltalog10CFU/ml,Streptococcus pneumoniae [27],6.3
same,deltalog10CFU/ml,Staphylococcus aureus [28],4.2
same,MIC,Streptococcus pneumoniae [29],0.12 µg/mL
same,MIC50,Providencia stuartii [30],2 µg/mL
same,MIC90,Providencia stuartii [30],4 µg/mL
same,deltalog10CFU/ml,Streptococcus pneumoniae [31],4.4
same,MIC,Streptococcus pneumoniae [32],0.015 µg/mL
same,MIC,Streptococcus pneumoniae [33],0.12 µg/mL
same,deltalog10CFU/ml,Streptococcus pneumoniae [34],3.9
same,MIC50,Enterococcus faecium,0.5 µg/mL
same,MIC90,Enterococcus faecium,4 µg/mL
